Screening data deposited in PubChem BioAssay by several laboratories.
Only some compounds are listed: those with a hit (about 0.88% of all), similar ones and a draw of the others.
CXCR6 block – CXCR6 (human) receptor inhibition | AID 602244 | hit rate 0.36% among 360,000 | CHO-K1 PathHunter CXCR6 beta-arrestin, luminescence | inhibition, % at 20 µM | O00574; in the data active = inhibition above about 34%, passing the limit was not always enough;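 note: antagonist mode with CXCL16 agonist at 10 nM final; 0% = 10 nM CXCL16 with DMSO and 100% = unstimulated wells without agonist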
Target sequence (O00574 whole entry, looked up): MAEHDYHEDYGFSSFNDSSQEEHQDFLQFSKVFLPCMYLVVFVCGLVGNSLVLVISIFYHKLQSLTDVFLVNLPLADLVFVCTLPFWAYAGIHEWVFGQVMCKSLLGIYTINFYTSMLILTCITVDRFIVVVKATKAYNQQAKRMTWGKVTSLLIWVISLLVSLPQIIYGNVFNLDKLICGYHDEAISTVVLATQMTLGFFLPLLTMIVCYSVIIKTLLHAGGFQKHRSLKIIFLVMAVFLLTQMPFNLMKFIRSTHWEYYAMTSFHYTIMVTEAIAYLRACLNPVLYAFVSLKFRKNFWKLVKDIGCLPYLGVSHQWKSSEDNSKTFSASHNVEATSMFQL
CCR6 antag – blocks CCL20-driven beta-arrestin recruitment at human CCR6 | P51684 | CHO-K1 CCR6 PathHunter beta-arrestin, luminescence, CCL20-stimulated | inhibition, % at 20 µM | hit rate 0.49% among 340,000;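 active = compounds whose inhibition of the agonist-driven luminescence signal at 20 µM reaches about 50%, limit read from the data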;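 note: cells stimulated with CCL20 at 14 nM final; plate controls were DMSO with CCL20 for no effect and DMSO without agonist for full effect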
APJ ag – APJ receptor agonism | CHO-K1 APJ PathHunter beta-arrestin, luminescence; 0% DMSO wells, 100% apelin | activation, % at 20 µM | hit rate 0.11% among 330,000 | AID 2520;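 active = activation more than six SD over the plate average, tested at 20 µM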;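 note: 0% = DMSO alone and 100% = apelin-13 at 10 nM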
Target sequence (P35414 whole entry, looked up): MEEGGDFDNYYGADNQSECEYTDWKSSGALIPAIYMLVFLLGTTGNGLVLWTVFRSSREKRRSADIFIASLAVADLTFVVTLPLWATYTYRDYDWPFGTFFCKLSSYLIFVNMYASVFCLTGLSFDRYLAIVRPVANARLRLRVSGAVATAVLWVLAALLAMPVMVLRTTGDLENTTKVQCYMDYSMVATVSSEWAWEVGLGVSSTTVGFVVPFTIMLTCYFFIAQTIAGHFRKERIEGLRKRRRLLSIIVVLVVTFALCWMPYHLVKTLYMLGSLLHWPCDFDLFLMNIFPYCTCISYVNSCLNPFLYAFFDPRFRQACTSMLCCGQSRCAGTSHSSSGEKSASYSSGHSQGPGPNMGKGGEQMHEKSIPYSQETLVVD
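Test system: CHO-K1 APJ beta-arrestin complementation cell line | Compound: Single test compound dose, 20 µM final, 1% DMSO | Incubation: Compound 90 min 25 °C, reagent 1 h | Measured by: beta-gal luminescence | Read-out basis: APJ–arrestin association signal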
PKA-R1A activ – activates the PKA-R1A holoenzyme complex; P00514+P68181; PKA-R1A dissociation, Cy5-IP20 fluorescence polarization; scaled: DMSO 0%, 113 µM cGMP 100%; activation, % at 11.4 µM; hit rate 0.083% among 340,000;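 active = percent activation above the mean of all tested compounds plus 3 SD, cut at about 19% in these data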;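 note: higher means more PKAc released from R1A so a rise in polarization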
PKA-R2B activ – activators of human PKA-R2B complex; AID 504700; PKA-R2B holoenzyme dissociation, Cy5-IP20 fluorescence polarization; R2B truncated from residue 108, S112A mutant; 0% DMSO only, 100% 113 µM cGMP; hit rate 0.079% among 340,000; activation, % at 11.4 µM;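 active = activation above a cutoff set at the mean over all compounds plus 3 SD, cut at about 18% in these data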;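 note: higher means more holoenzyme dissociation and a rise in polarization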
APJ antag – blocks the human apelin receptor APJ. hit rate 0.32% among 330,000. inhibition, % at 20 µM. P35414. CHO-K1 APJ beta-arrestin complementation, luminescence;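 active = inhibition above about 40% at 20 µM, limit read from the data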;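 note: cells challenged with 10 nM apelin-13 agonist together with compound; plate controls were apelin-13 plus DMSO wells for no effect and DMSO wells lacking apelin-13 for full effect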
APJ antag conf – confirmation of human APJ apelin receptor antagonists. hit rate 66% among 950. inhibition, % at 20 µM. APJ beta-arrestin recruitment, luminescence, antagonist mode. shares compounds with APJ antag. AID 2766; in the data active = inhibition above about 50%
R2B FP artifact – fluorescence polarization artifact in PKA-R2B activator counter-screen | shares compounds with PKA-R2B activ | FP artifact counterscreen | activation, % at 11.4 µM | hit rate 6% among 270 | AID 504796; in the data active = activation above about 20%;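 note: Cy5 labelled IP20 peptide probe with compound but no PKA protein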
PKA-R2B confirm – confirmation of human PKA-R2B complex activators; shares compounds with PKA-R2B activ; hit rate 9% among 270; fluorescence polarization, activation; activation, % at 11.4 µM; in the data active = activation above about 19%
R1A FP artifact – fluorescence polarization artifact in PKA-R1A activator counter-screen | shares compounds with PKA-R1A activ | Cy5-IP20 peptide alone, fluorescence polarization artifact counterscreen | activation, % at 11.4 µM | hit rate 7% among 280 | AID 504799;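 active = mean activation over triplicate runs exceeds the adjusted cutoff derived for the parent primary screen, cut at about 19% in these data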;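 note: no PKA protein present so any polarization rise reflects compound interference; 0% = tracer peptide mix alone and 100% = mix with added PKA catalytic subunit; higher means stronger polarization artifact and likely false positive in parent screen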
PKA-R1A confirm – PKA-R1A complex activation, confirmation; hit rate 9% among 280; shares compounds with PKA-R1A activ; Cy5-IP20 fluorescence polarization, PKA-R1A holoenzyme dissociation; activation, % at 11.4 µM;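 active = mean activation over replicate wells exceeds the adjusted hit threshold taken from the earlier primary screen, cut at about 20% in these data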;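 note: 0% = holoenzyme mix with DMSO only and 100% = cGMP-activated control wells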
CXCR6 confirm – CXCR6 antagonism confirmation, single concentration; shares compounds with CXCR6 block; CHO-K1 CXCR6 PathHunter beta-arrestin, luminescence; inhibition, % at 20 µM; hit rate 65% among 700; AID 602409;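 active = mean inhibition over four retests above 40%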;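 note: receptor stimulated with 10 nM CXCL16 agonist; beta-galactosidase fragment complementation upon beta-arrestin recruitment to receptor; plate controls were CXCL16 plus DMSO for no effect and DMSO without CXCL16 for full effect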
The depositor's hits bear a star; nt = not tested or not shown.

SMILES	CXCR6 block	CCR6 antag	APJ ag	PKA-R1A activ	PKA-R2B activ	APJ antag	APJ antag conf	CXCR6 confirm	others
CNC(=O)CS(=O)(=O)CC(=O)Nc1cc(OC(C)C)c(Cl)cc1Cl	-2	9	-3	8	-7	-18	nt	nt
C/C(=N\NC(=O)C(C)Oc1ccc([N+](=O)[O-])cc1)c1ccccn1 (stereo not given)	74*	77*	-12	2	-4	56*	73*	90*
OC1c2c(F)cccc2N=C2CCCCN21 (stereo not given)	-1	nt	nt	nt	nt	nt	nt	nt
O=C1N/C(=N\S(=O)(=O)c2ccccc2)S/C1=C\c1cc([N+](=O)[O-])ccc1O	14	15	-3	2	-9	33	nt	nt
COc1cc(/C=C/c2ccc3cccc(O)c3n2)cc(OC)c1OC	72*	77*	-11	-4	-4	49*	58*	85*
O=C(Nc1nc(-c2ccccn2)cs1)Nc1ccc(F)cc1F	65*	67*	-8	-1	-4	41*	65*	79*
CCOc1ccc(-c2csc(/C(C#N)=C\c3ccc(O)c([N+](=O)[O-])c3)n2)cc1	39*	55*	-5	2	1	50*	61*	39
CCn1c(Cl)c(C=O)s/c1=N\S(=O)(=O)c1ccccc1	89*	105*	0	-1	-6	96*	105*	105*
NNc1nc(-c2ccccc2)cc(-c2ccccc2O)n1	79*	85*	-14	-10	7	57*	143*	84*
CC(=O)NC(=S)Nc1ccc(NC(=S)NC(=O)c2cccs2)cc1	23	34	-11	-5	-6	18	nt	nt
Cc1ccc(S(=O)(=O)Nc2c(C)nn(C)c2C)c(C)c1	1	1	-4	2	2	-54	nt	nt
CCOc1ccc(Nc2ccc([N+](=O)[O-])c3nonc23)cc1	59*	56*	-10	2	1	52*	89*	43*
CCC1CCCCN1CCCn1c(=S)[nH]c2ccccc2c1=O (stereo not given)	2	37	-1	-5	-1	17	nt	nt
O=C1C=CC(=O)N1Cc1ccncc1	-3	6	nt	-1	-8	nt	nt	nt
COCc1cc(=O)[nH]c(Nc2nc3ccc(C)cc3o2)n1	46*	41	-9	-4	-3	52*	54*	47*
C=C(NC(=O)C(=C)NC(=O)c1csc(C2=NC3c4csc(n4)C4NC(=O)c5csc(n5)C([C@@](C)(O)C(C)O)NC(=O)C5CSC(=N5)/C(=C\C)NC(=O)C(C(C)O)NC(=O)c5csc(n5)[C@]3(CC2)NC(=O)C(C)NC(=O)C(=C)NC(=O)C(C)NC(=O)C(C(C)CC)NC2C=Cc3c(C(C)O)cc(nc3C2O)C(=O)OC4C)n1)C(N)=O (stereo not given in full)	nt	nt	-2	nt	nt	12	nt	nt
CN(c1ccccc1)S(=O)(=O)c1ccc(NC(=O)c2nc(S(C)(=O)=O)ncc2Cl)cc1	94*	97*	-6	-4	3	61*	111*	85*
CCOC(=O)C1CCCN(c2c(C(=O)c3ccccc3)cnc3ccc(OC)cc23)C1 (stereo not given)	70*	83*	-12	-8	-4	58*	96*	69*
Cc1ccc(NC(=S)NCc2ccccn2)cc1	-4	-2	-1	-6	8	-11	nt	nt
S=C(N/N=C/c1ccccc1)N1CCOCC1	41*	68*	-9	-11	2	48*	72*	75*
COc1ccccc1C(=O)NC(CCSC)C(=O)NCc1ccccn1 (stereo not given)	-6	-4	1	-5	8	-2	nt	nt
O=C1c2cccc(O)c2C(=O)c2c(O)cccc21	nt	nt	19	nt	nt	-24	nt	nt
COc1ccc2oc(=O)c(C(=O)NCc3ccco3)cc2c1	-7	0	-1	6	-4	1	nt	nt
COc1ccc(/C=C(\C#N)C(=O)NC(C)c2ccccc2)cc1O (stereo not given)	-12	13	2	2	10	22	nt	nt
CCS(=O)(=O)c1ncc(Cl)c(C(=O)Nc2ccc(S(=O)(=O)N3CCC(C)CC3)cc2)n1	83*	92*	-7	0	-5	71*	98*	93*
SMILES	CXCR6 block	CCR6 antag	APJ ag	PKA-R1A activ	PKA-R2B activ	APJ antag	APJ antag conf	CXCR6 confirm	others
O=C(N/N=C/c1ccccc1)c1ccco1	1	7	6	-2	-7	-33	nt	nt
CCc1nc2c(OCc3ccc4c(c3)OCO4)cccn2c1N(C=O)Cc1ccc(OC)cc1	16	nt	nt	nt	nt	nt	nt	nt
O=C(C#Cc1ccccc1)c1ccco1	69*	70*	-4	0	8	58*	74*	83*
O=C(NNc1ccc([N+](=O)[O-])cc1[N+](=O)[O-])c1ccco1	44*	58*	-16	6	-1	51*	79*	48*
CN1CC2([N+](=O)[O-])CC=C(OCCO)C([N+](=O)[O-])(C1)C2 (stereo not given)	-3	1	-5	2	-10	-6	nt	nt
COc1ccccc1NC(=O)Nc1nnc([C@H]2C[C@H](O)[C@@H](CO)O2)s1	4	nt	nt	nt	nt	nt	nt	nt
CC(=O)NS(=O)(=O)c1ccc(Nc2ccc([N+](=O)[O-])c3nonc23)cc1	51*	55*	-8	-3	4	45*	101*	47*
Cc1ccc(-n2c(SCCN)nnc2-c2cccc(C)c2)cc1	44*	60*	-8	-2	4	42*	70*	49*
O=C1NC[C@@H](CCCCN2C[C@H](Cc3ccc(O)cc3)N(CCc3ccc(O)cc3)C(=O)C2=O)N(Cc2ccccc2)C1=O	-3	nt	nt	nt	nt	nt	nt	nt
COc1ccc(NC(=S)NNc2ccc(S(=O)(=O)Nc3ccccc3C(=O)O)cc2[N+](=O)[O-])cc1	43*	68*	-11	64*	83*	56*	100*	nt	R2B FP artifact=50*;PKA-R2B confirm=46*;R1A FP artifact=50*;PKA-R1A confirm=52*
COc1cccc(-n2nc(C(N)=O)c(O)cc2=O)c1	3	-1	0	-3	-4	14	nt	nt
Cc1cccc(NC(=S)NNc2ncc(C(F)(F)F)cc2Cl)c1	52*	91*	-2	9	6	54*	89*	53*
